Assay outcomes from PubChem.
CXCR6 inh: CXCR6 (human) receptor inhibition; hit rate 0.36% among 360,000; inhibition, % at 20 µM; CHO-K1 PathHunter CXCR6 beta-arrestin, luminescence; in the data active means inhibition above about 34%, passing the limit was not always enough;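 further: antagonist mode with CXCL16 agonist at 10 nM final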
CCR6 antag: antagonists of human CCR6 receptor; CHO-K1 CCR6 PathHunter beta-arrestin, luminescence, CCL20-stimulated; P51684; hit rate 0.49% among 340,000; inhibition, % at 20 µM;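 active means compounds whose inhibition of the agonist-driven luminescence signal at 20 µM reaches about 50%, limit read from the data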;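 further: cells stimulated with CCL20 at 14 nM final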
Target sequence (P51684 whole entry, looked up): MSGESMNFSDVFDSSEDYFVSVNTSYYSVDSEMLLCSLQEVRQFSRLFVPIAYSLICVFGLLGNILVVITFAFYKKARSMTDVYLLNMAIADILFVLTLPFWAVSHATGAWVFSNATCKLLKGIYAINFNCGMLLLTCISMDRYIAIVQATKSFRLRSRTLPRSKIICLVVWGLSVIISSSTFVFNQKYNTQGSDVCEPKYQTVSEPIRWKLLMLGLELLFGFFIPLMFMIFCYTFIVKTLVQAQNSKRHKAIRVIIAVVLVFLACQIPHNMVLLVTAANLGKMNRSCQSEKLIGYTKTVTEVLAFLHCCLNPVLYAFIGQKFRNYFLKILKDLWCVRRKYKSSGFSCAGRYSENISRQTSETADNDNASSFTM
APJ agonist: activates the human apelin receptor APJ | P35414 | CHO-K1 APJ PathHunter beta-arrestin, luminescence; 0% DMSO wells, 100% apelin | activation, % at 20 µM | hit rate 0.11% among 330,000 | AID 2520;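 active means activation more than six SD over the plate average, tested at 20 µM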
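Test system: CHO-K1 APJ beta-arrestin complementation cell line | Compound: Single test compound dose, 20 µM final, 1% DMSO | Incubation: Compound 90 min 25 °C, reagent 1 h | Measured by: beta-gal luminescence | Read-out basis: APJ–arrestin association signal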
EBI2 antag: blocks human EBI2 receptor beta-arrestin signaling; EBI2 beta-arrestin recruitment, luminescence, 7a,25-OHC stimulated; inhibition, % at 5 µM; hit rate 0.81% among 360,000; AID 651636; P32249; in the data active means inhibition above about 38%;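 further: enzyme fragment complementation signal reports receptor beta-arrestin coupling in cells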
APJ antag: blocks the human apelin receptor APJ; AID 2521; hit rate 0.32% among 330,000; CHO-K1 APJ beta-arrestin complementation, luminescence; inhibition, % at 20 µM; P35414;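 active means inhibition above about 40% at 20 µM, limit read from the data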;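 further: cells challenged with 10 nM apelin-13 agonist together with compound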
APJ antag conf: confirmation of human APJ apelin receptor antagonists; shares compounds with APJ antag; APJ beta-arrestin recruitment, luminescence, antagonist mode; inhibition, % at 20 µM; hit rate 66% among 950; AID 2766; in the data active means inhibition above about 50%
A number is an active result; - = inactive; . = no result shown. In the library only some 1.5% were active in any assay of this set; here they are far more common.

SMILES	CXCR6 inh	CCR6 antag	APJ agonist	EBI2 antag	APJ antag	APJ antag conf
CCOC(=O)c1cnc2c(cnn2C)c1NCCC(O)C(F)(F)F (centres undefined)	-	-	-	-	48	-
CNC(=O)c1c(NC(=O)c2nc3ccccc3s2)sc2c1CCC2	39.7	.	-	-	-	.
N#CCCn1cc(C(=O)Nc2cccc(C(=O)O)c2)c(-c2ccc(Cl)cc2)n1	-	-	-	-	-	.
Cc1occc1C(=O)NNC(=S)Nc1cccc([N+](=O)[O-])c1	-	-	-	-	45	-
CCC(C)(C(=O)NC1CCCCC1)N(CC1CCCO1)C(=O)Cc1cccs1 (centres undefined)	-	-	-	-	-	.
CN1C(=O)c2ccccc2N(C)C1c1cccc(O)c1 (centres undefined)	-	-	-	-	-	.
CC1(C)CC2(CC(c3ccccc3F)c3cc(Cl)c(O)cc3O2)NC(=S)N1 (centres undefined)	-	-	-	-	48	112
Cc1ccc(NC(=S)NCC2CCCO2)cc1 (centres undefined)	-	-	-	-	45	-
CC1CC(C)CN(S(=O)(=O)CC23CCC(CC2=O)C3(C)C)C1 (centres undefined)	-	-	-	-	-	.
COc1ccc(-c2cc3nc(-c4ccccc4)cc(N4CCN(C(=O)c5ccccc5)CC4)n3n2)cc1	-	.	.	-	.	.
CNC[C@@H]1Oc2cc(Br)ccc2S(=O)(=O)N([C@@H](C)CO)C[C@@H]1C	-	.	.	-	.	.
O=C(CNc1cccc(Cl)c1)c1ccc(Cl)cc1	40.8	-	-	-	72.7	90.9
O=C1NC[C@H](CCCCN2C[C@H](Cc3ccccc3)N(CCc3ccc(O)cc3)C(=O)C2=O)N(CCc2ccccc2)C1=O	-	.	.	-	.	.
CC(C)(C)N(Cc1ccccc1)C(=O)c1cc2ccccc2o1	-	-	-	-	45	-
Cc1cccc(N(C)S(=O)(=O)c2c(C)[nH]c(C)c2C(=O)N2CCCC2)c1	-	-	-	-	-	.
O=C(NCCc1cnc[nH]1)c1cccs1	-	-	-	-	43.3	-
Cc1ccc(/C=C2/NC(=O)N(Cc3ccccc3)C2=O)o1	-	-	-	-	61.3	-
COc1ccc2nc(C)cc(N/N=C/c3ccccc3)c2c1	-	-	-	-	-	.
CCc1ccc(C(=O)/C=C/c2ccc([N+](=O)[O-])o2)cc1	-	-	-	-	-	.
CN(C)c1cccc(C(=O)OCCCC(=O)c2ccc(F)cc2)c1	-	-	-	-	-	.
Cc1ccc(S(=O)(=O)N2CCN(S(=O)(=O)c3cccs3)CC2)cc1	-	-	-	-	-	.
CCCCCC1CCC(c2n[nH]c(=S)n2C)CC1 (centres undefined)	-	-	-	-	41	78
CCC[C@@H](CN1CCC[C@H]1CN1C(N)=NC[C@H]1CC(C)C)N1C[C@@H](Cc2ccccc2)N(CCc2ccc(Cl)c(Cl)c2)C1=N	-	-	-	-	42	57
COc1ccc(-n2c(C)ccc2-c2ccccc2)cn1	-	-	-	-	79.4	-
NS(=O)(=O)c1ccc(N=Nc2c(=O)[nH]n3c(=O)c4c([nH]c23)CCCC4)cc1	-	-	-	-	45.3	58.0
SMILES	CXCR6 inh	CCR6 antag	APJ agonist	EBI2 antag	APJ antag	APJ antag conf
CCOc1ccc(N2C(=O)CC(Cc3ccc(Br)cc3)C2=O)cc1 (centres undefined)	-	-	-	-	65	-
Cn1c(CNc2ccc(Cl)cc2)nc2ccccc21	-	-	-	-	-	.
CCOC(=O)Cn1cc(/C=C/[N+](=O)[O-])c2ccccc21	-	-	-	-	-	.
CCC[N+](CC#Cc1ccccc1)(CCC)CC(=O)OC	-	-	-	-	-	.
COc1cc(/C=C2\SC(c3ccc(C)cc3)=NC2=O)cc(OC)c1O	-	65	-	-	56	77
Cc1cc(C)c(C)c(C(=O)C(=O)c2ccccc2)c1	-	-	.	-	.	.
COc1ccc(-c2noc(CNC(=O)c3ccc4c(c3)OCO4)n2)cc1OC	-	-	-	-	-	.
CCOCC(=O)Nc1ccc2c(c1)N(S(=O)(=O)c1cccs1)CCC2	-	-	-	-	-	.
CC(=O)c1sc(NS(=O)(=O)c2ccc(C)cc2)nc1C	-	-	-	-	52.9	-
O=C(Cc1coc(-c2ccc(F)cc2)n1)NC1CCCCC1	-	-	-	-	60	-
S=C(NCCN1CCOCC1)Nc1ccc(Cl)cc1	-	-	-	-	-	.
CC1(C)Cc2c(c(N3CCOCC3)nc3sc4c(NN)ncnc4c23)CS1	-	56	-	-	60	89
Nc1nc(-c2ccccc2)ns1	-	-	.	-	.	.
Cc1[nH]n(-c2ccccc2)c(=O)c1C(C[N+](=O)[O-])c1ccc(F)cc1 (centres undefined)	-	-	-	-	45.0	-
CN(C(=O)CSC1=Nc2ccccc2C2=NC(c3ccccc3)C(=O)N12)C1CCCCC1 (centres undefined)	47.2	52.4	-	-	47.2	61.0
C=CCNc1cccc(Br)c1	-	-	-	-	-	.
COc1cc(CNCc2ccccc2)c(Br)cc1OC1CCCC1	-	-	-	-	-	.
CCOC(=O)C1CCCN(C(=O)COc2ccc(C(=O)c3ccccc3)cc2)C1 (centres undefined)	-	-	-	-	-	.
CCOc1ccc(C(=O)NC(=S)N(Cc2ccccc2)Cc2ccccc2)cc1	-	-	.	-	.	.
CSc1cccc(N=C2C(=O)Nc3ccccc32)c1	-	54	-	-	45	110
O=[N+]([O-])c1ccc(-c2cnc(SCc3ccccc3Cl)[nH]2)cc1	-	-	-	-	-	.
Oc1ccccc1/C=N/Nc1cc(N2CCCC2)nc(N2CCCC2)n1	-	-	-	-	42.3	-
Cc1ccc(Cl)c(NC(=O)CN2CCNC(=O)C2)c1Cl	-	-	-	-	-	.
O=[N+]([O-])c1c(Nc2cccc(O)c2)cc(Cl)c2nonc12	111.2	104.0	-	92.8	94.4	111.3
CN(c1ccc(OCC(=O)NCCc2ccccc2)cc1)S(=O)(=O)c1ccc(Cl)cc1	-	-	-	-	-	.
CC(C)c1ccc(NC(=O)CN2C(=O)COc3ccc(S(=O)(=O)N4CCOCC4)cc32)cc1	-	-	-	-	45.3	-
CCOC(=O)C1=C(C)N=c2s/c(=C/c3cccc([N+](=O)[O-])c3O)c(=O)n2C1c1ccc(OC)cc1OC (centres undefined)	40.8	63.6	-	-	56.6	97.8
O=C(CNC1CCCCCC1)c1cccs1	-	-	-	-	67	-
CC(=O)N1N=C(c2ccc(Br)cc2)CC1c1ccc(Br)cc1 (centres undefined)	-	.	.	-	.	.
